Measurements from ChEMBL document CHEMBL4257520, “Design, synthesis and bioactivity investigation of tetrandrine derivatives as potential anti-cancer agents” (Medchemcomm, 2018).
pIC50: −log10 of the molar value.

Key:
[1] = system: MDA-MB-231; assay: Antiproliferative activity against human MDA-MB-231 cells after 48 hrs by MTT assay; format: functional, cell-based; conditions: MDA-MB-231, 48 h
How it was run: (§1)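 MTT assay on human cancer lines held at 37 °C, 95% humidity, 5% CO2. Cells were exposed to compounds at 20.0–0.5 μM for 48 h, then washed twice with PBS. MTT (5 mg mL–1 in PBS) was added for 4 h at 37 °C, the formazan was dissolved in DMSO, and A490 was read. IC50 comes from replicate wells over three independent experiments.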

[2] = system: HEL; assay: Antiproliferative activity against HEL cells after 48 hrs by MTT assay; format: functional, cell-based; conditions: Homo sapiens; how it was run: as §1
[3] = Antiproliferative activity against human WM9 cells after 48 hrs by MTT assay; format: functional, cell-based; conditions: WM9, 48 h; how it was run: as §1
[4] = system: K562; assay: Antiproliferative activity against human K562 cells after 48 hrs by MTT assay; format: functional, cell-based; conditions: K562, 48 h; how it was run: as §1
[5] = system: PC-3; assay: Antiproliferative activity against human PC3 cells after 48 hrs by MTT assay; format: functional, cell-based; conditions: PC-3, 48 h; how it was run: as §1
[6] = system: L02; assay: Cytotoxicity against human HL7702 cells after 48 hrs by MTT assay; format: cell-based; conditions: L02, 48 h
How it was run: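 Normal human liver HL7702 cells were assessed by MTT assay, with formazan absorbance as the read-out, to give an IC50 for cytotoxicity.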

SMILES	pIC50 [1]	pIC50 [2]	pIC50 [3]	pIC50 [4]	pIC50 [5]	pIC50 [6]
COc1cc([N+](=O)[O-])c2cc1Oc1ccc(cc1)C[C@H]1c3cc(c(OC)cc3CCN1C)Oc1c(OC)c(OC)cc3c1[C@H](C2)N(C)CC3	4.95	5.13	4.92	5.04	5.17	–
COc1cc(NS(=O)(=O)c2ccccc2)c2cc1Oc1ccc(cc1)C[C@H]1c3cc(c(OC)cc3CCN1C)Oc1c(OC)c(OC)cc3c1[C@H](C2)N(C)CC3	5.13	5.41	5.70	5.51	5.35	4.87
COc1cc(NS(=O)(=O)c2ccc(Cl)cc2)c2cc1Oc1ccc(cc1)C[C@H]1c3cc(c(OC)cc3CCN1C)Oc1c(OC)c(OC)cc3c1[C@H](C2)N(C)CC3	5.32	5.59	5.43	5.57	5.53	4.77
COc1cc(NS(=O)(=O)c2ccc(C(F)(F)F)cc2)c2cc1Oc1ccc(cc1)C[C@H]1c3cc(c(OC)cc3CCN1C)Oc1c(OC)c(OC)cc3c1[C@H](C2)N(C)CC3	5.18	5.54	5.35	5.44	5.42	5.09
COc1cc(NS(=O)(=O)c2cccc3cccnc23)c2cc1Oc1ccc(cc1)C[C@H]1c3cc(c(OC)cc3CCN1C)Oc1c(OC)c(OC)cc3c1[C@H](C2)N(C)CC3	5.20	5.55	5.34	5.86	5.37	4.90
COc1cc(NS(=O)(=O)c2ccc([N+](=O)[O-])cc2)c2cc1Oc1ccc(cc1)C[C@H]1c3cc(c(OC)cc3CCN1C)Oc1c(OC)c(OC)cc3c1[C@H](C2)N(C)CC3	5.15	5.43	5.37	5.39	5.35	4.85
COc1cc(NS(=O)(=O)c2ccc(Cl)nc2)c2cc1Oc1ccc(cc1)C[C@H]1c3cc(c(OC)cc3CCN1C)Oc1c(OC)c(OC)cc3c1[C@H](C2)N(C)CC3	5.16	5.22	5.10	5.23	5.24	4.71
CCCCS(=O)(=O)Nc1cc(OC)c2cc1C[C@H]1c3c(cc(OC)c(OC)c3Oc3cc4c(cc3OC)CCN(C)[C@H]4Cc3ccc(cc3)O2)CCN1C	5.27	5.17	5.20	5.14	5.28	4.65
COc1ccc2cc1Oc1ccc(cc1)C[C@H]1c3cc(c(OC)cc3CCN1C)Oc1c(OC)c(OC)cc3c1[C@H](C2)N(C)CC3 [FANCHININ]	5.05	5.13	5.21	4.93	5.23	4.35
COc1cc(NS(C)(=O)=O)c2cc1Oc1ccc(cc1)C[C@H]1c3cc(c(OC)cc3CCN1C)Oc1c(OC)c(OC)cc3c1[C@H](C2)N(C)CC3	5.25	5.59	5.59	5.45	5.47	4.83
COc1cc(NS(=O)(=O)c2ccc(C(C)(C)C)cc2)c2cc1Oc1ccc(cc1)C[C@H]1c3cc(c(OC)cc3CCN1C)Oc1c(OC)c(OC)cc3c1[C@H](C2)N(C)CC3	5.28	5.02	5.39	5.50	5.31	4.58
COc1cc(NS(=O)(=O)c2ccc(F)cc2)c2cc1Oc1ccc(cc1)C[C@H]1c3cc(c(OC)cc3CCN1C)Oc1c(OC)c(OC)cc3c1[C@H](C2)N(C)CC3	5.11	5.80	5.36	5.48	5.49	4.92
COc1cc(N)c2cc1Oc1ccc(cc1)C[C@H]1c3cc(c(OC)cc3CCN1C)Oc1c(OC)c(OC)cc3c1[C@H](C2)N(C)CC3	5.45	5.18	5.20	5.52	5.57	–
COc1cc(NS(=O)(=O)c2ccccc2F)c2cc1Oc1ccc(cc1)C[C@H]1c3cc(c(OC)cc3CCN1C)Oc1c(OC)c(OC)cc3c1[C@H](C2)N(C)CC3	5.10	5.52	5.38	5.23	5.23	4.79
COc1cc(NS(=O)(=O)C(F)(F)F)c2cc1Oc1ccc(cc1)C[C@H]1c3cc(c(OC)cc3CCN1C)Oc1c(OC)c(OC)cc3c1[C@H](C2)N(C)CC3	5.17	5.23	5.24	5.15	5.25	4.73
COc1cc(NS(=O)(=O)c2ccccc2[N+](=O)[O-])c2cc1Oc1ccc(cc1)C[C@H]1c3cc(c(OC)cc3CCN1C)Oc1c(OC)c(OC)cc3c1[C@H](C2)N(C)CC3	5.60	5.24	5.49	5.30	5.14	4.79
COc1cc(NS(=O)(=O)c2cc(Cl)cc(Cl)c2)c2cc1Oc1ccc(cc1)C[C@H]1c3cc(c(OC)cc3CCN1C)Oc1c(OC)c(OC)cc3c1[C@H](C2)N(C)CC3	5.41	5.25	5.43	5.83	5.47	4.86
COc1cc(NS(=O)(=O)c2ccc(Br)cc2)c2cc1Oc1ccc(cc1)C[C@H]1c3cc(c(OC)cc3CCN1C)Oc1c(OC)c(OC)cc3c1[C@H](C2)N(C)CC3	5.25	5.42	5.07	5.43	5.40	5.03
CCCS(=O)(=O)Nc1cc(OC)c2cc1C[C@H]1c3c(cc(OC)c(OC)c3Oc3cc4c(cc3OC)CCN(C)[C@H]4Cc3ccc(cc3)O2)CCN1C	5.29	5.22	5.39	5.38	5.18	4.90
COc1cc(NS(=O)(=O)c2ccccc2Cl)c2cc1Oc1ccc(cc1)C[C@H]1c3cc(c(OC)cc3CCN1C)Oc1c(OC)c(OC)cc3c1[C@H](C2)N(C)CC3	5.13	5.46	5.39	5.45	5.33	5.10
COc1cc(NS(=O)(=O)c2cccc([N+](=O)[O-])c2)c2cc1Oc1ccc(cc1)C[C@H]1c3cc(c(OC)cc3CCN1C)Oc1c(OC)c(OC)cc3c1[C@H](C2)N(C)CC3	5.20	5.66	5.47	5.75	5.71	5.00
CC[C@]1(O)C[C@H]2CN(CCc3c([nH]c4ccccc34)[C@@](C(=O)OC)(c3cc4c(cc3OC)N(C=O)[C@H]3[C@@](O)(C(=O)OC)[C@H](OC(C)=O)[C@]5(CC)C=CCN6CC[C@]43[C@@H]65)C2)C1 [VINCRISTINE]	5.01	5.22	5.37	5.27	5.27	–
COc1cc(NS(=O)(=O)c2c(C(C)C)cc(C(C)C)cc2C(C)C)c2cc1Oc1ccc(cc1)C[C@H]1c3cc(c(OC)cc3CCN1C)Oc1c(OC)c(OC)cc3c1[C@H](C2)N(C)CC3	5.27	5.27	5.67	5.17	5.26	4.49
COc1cccc(S(=O)(=O)Nc2cc(OC)c3cc2C[C@H]2c4c(cc(OC)c(OC)c4Oc4cc5c(cc4OC)CCN(C)[C@H]5Cc4ccc(cc4)O3)CCN2C)c1	5.34	5.07	5.39	5.49	5.40	4.55
COc1cc(NS(=O)(=O)c2c(C)cc(C)cc2C)c2cc1Oc1ccc(cc1)C[C@H]1c3cc(c(OC)cc3CCN1C)Oc1c(OC)c(OC)cc3c1[C@H](C2)N(C)CC3	5.27	5.32	5.38	5.49	5.48	4.67
COc1cc(NS(=O)(=O)c2cccc(Br)c2)c2cc1Oc1ccc(cc1)C[C@H]1c3cc(c(OC)cc3CCN1C)Oc1c(OC)c(OC)cc3c1[C@H](C2)N(C)CC3	5.42	5.54	5.77	5.84	5.46	5.06
COc1cc(NS(=O)(=O)c2ccc(NC(C)=O)cc2)c2cc1Oc1ccc(cc1)C[C@H]1c3cc(c(OC)cc3CCN1C)Oc1c(OC)c(OC)cc3c1[C@H](C2)N(C)CC3	5.18	4.97	5.48	5.46	5.32	4.76
